{"data": "Measurements gathered from unrelated publications", "Oprd1": "Delta-type opioid receptor (Oprd1, Mus musculus, UniProt P32300)", "lecA": "PA-I galactophilic lectin (lecA, Pseudomonas aeruginosa, UniProt Q05097)", "CHRM2": "Muscarinic acetylcholine receptor M2 (CHRM2, Homo sapiens, UniProt P08172)", "note": "Protocols differ between the studies behind these lines."}
{"Compound": "Cc1cc(O)cc(C)c1C[C@H](N)C(=O)N[C@H](C)C(=O)N[C@@H](Cc1ccccc1)C(=O)N[C@@H](CCCN)C(N)=O", "target": "Oprd1", "test": "ligand displacement, radioligand", "setting": "cell membranes", "measurement": "Ki", "result": "60 nM"}
{"Compound": "CC(C)[C@H](NC(=O)[C@H](CCCCN)NC(=O)[C@@H](NC(=O)[C@@H]1CCCN1C(=O)[C@H](CCCNC(=N)N)NC(=O)CNC(=O)[C@@H](NC(=O)[C@@H](NC(=O)CNC(=O)[C@H](CO)NC(=O)CNC(=O)CCCC[C@@H]1SC[C@@H]2NC(=O)N[C@@H]21)[C@@H](C)O)[C@@H](C)O)[C@@H](C)O)C(=O)N[C@@H](Cc1ccccc1)C(=O)N[C@H](C(=O)N1CCC[C@H]1C(=O)N1CCC[C@H]1C(=O)N[C@@H](Cc1ccccc1)C(=O)N[C@@H](CCCCN)C(=O)N[C@H](C(=O)N[C@@H](CCCCN)C(=O)N[C@@H](CO)C(=O)N[C@@H](Cc1c[nH]cn1)C(=O)N[C@@H](Cc1ccccc1)C(=O)N[C@@H](Cc1c[nH]cn1)C(N)=O)[C@@H](C)O)C(C)C", "target": "DMC1 (Homo sapiens, UniProt Q14565)", "test": "binding, BLI", "measurement": "Kd", "result": "1.3e-06 mM"}
{"Compound": "CC[C@H](C)[C@H](NC(=O)[C@H](Cc1ccccc1)NC(=O)[C@H](CC(=O)O)NC(=O)[C@H](CCCNC(=N)N)NC(=O)[C@@H](NC(=O)[C@H](C)NC(=O)[C@H](CC(C)C)NC(=O)[C@H](CC(N)=O)NC(=O)[C@H](CC(=O)O)NC(=O)[C@H](CC(C)C)NC(=O)[C@@H](NC(=O)[C@@H](NC(=O)[C@H](CO)NC(=O)[C@H](CCSC)NC(=O)[C@H](CCC(=O)O)NC(=O)[C@H](CC(=O)O)NC(=O)[C@H](CO)NC(=O)[C@H](Cc1ccccc1)NC(=O)[C@H](CO)NC(=O)CNC(=O)[C@H](CC(=O)O)NC(=O)[C@H](C)NC(=O)[C@@H](N)Cc1c[nH]cn1)[C@@H](C)O)[C@@H](C)CC)[C@@H](C)O)C(=O)N[C@@H](CC(N)=O)C(=O)N[C@@H](Cc1c[nH]c2ccccc12)C(=O)N[C@@H](CC(C)C)C(=O)N[C@H](C(=O)N[C@@H](CCC(N)=O)C(=O)N[C@H](C(=O)N[C@@H](CCCCN)C(=O)N[C@H](C(=O)N[C@H](C(=O)N[C@@H](CC(=O)O)C(=O)O)[C@@H](C)O)[C@@H](C)CC)[C@@H](C)O)[C@@H](C)CC", "target": "Gastric inhibitory polypeptide receptor (Mus musculus, UniProt Q0P543)", "test": "reporter gene, agonist, luciferase", "measurement": "EC50", "result": "> 1000 nM"}
{"Compound": "CC(C)C[C@H](NC(=O)CNC(=O)[C@H](C)NC(=O)c1ccc(S[C@@H]2O[C@H](CO)[C@H](O)[C@H](O)[C@H]2O)cc1)C(=O)N[C@@H](C)C(=O)NC[C@@H]1CCN(c2cc3c(cc2F)c(=O)c(C(=O)O)cn3C2CC2)C1", "target": "lecA", "test": "ligand displacement, FP", "measurement": "Ki", "result": "11200 nM"}
{"Compound": "CC(=O)NC[C@H](NC(=O)[C@H](CCCNC(=N)N)NC(=O)[C@H](CCCNC(=N)N)NC(=O)[C@H](CC(C)C)NC(=O)[C@H](Cc1ccccc1)NC(=O)CNC(=O)CNC(=O)[C@H](Cc1ccc(O)cc1)NCc1ccccc1)C(=O)N[C@@H](CCCNC(=N)N)C(=O)N1CCC[C@H]1C(=O)N[C@@H](CCCCN)C(N)=O", "target": "Oprd1", "test": "ligand displacement, radioligand", "setting": "cell membranes", "measurement": "Ki", "result": "2290 nM"}
{"Compound": "COc1cc(C(=O)N2CC[C@@H](O)[C@@H](N)C2)cc2nc(-c3cc4ccccc4n3CC3CC3)n(C)c12", "target": "CHRM2", "test": "calcium signal, agonist", "measurement": "EC50", "result": "> 15800 nM"}
{"Compound": "CC(C)C[C@H](NC(=O)[C@H](Cc1ccccc1)NC(=O)[C@H](Cc1ccc(O)cc1)NC(=O)CNC(=O)[C@H](CCCCN)NC(=O)[C@H](CO)NC(=O)[C@H](CCC(N)=O)NC(=O)CNC(=O)[C@@H](NC(=O)[C@H](CO)NC(=O)[C@@H]1CCCN1C(=O)[C@H](CO)NC(=O)[C@H](CCC(N)=O)NC(=O)[C@H](Cc1ccc(O)cc1)NC(=O)[C@H](CCC(=O)O)NC(=O)[C@H](C)NC(=O)[C@H](CCCCN)NC(=O)[C@@H](N)Cc1ccccc1)C(C)C)C(=O)N[C@@H](Cc1ccccc1)C(=O)N[C@@H](CCCNC(=N)N)C(=O)N1CCC[C@H]1C(=O)N[C@@H](CCCNC(=N)N)C(=O)N[C@@H](CC(N)=O)C(N)=O", "target": "Neuromedin-U receptor 1 (Mus musculus, UniProt O55040)", "test": "inositol phosphate, agonist", "measurement": "EC50", "result": "0.166 nM"}
{"Compound": "N[C@H](CO)Cc1ccccc1", "target": "Phenylalanine-4-hydroxylase (Pah, Rattus norvegicus, UniProt P04176)", "test": "binding, fluorescence", "setting": "pH 7.5", "measurement": "Kd", "result": "10.6 mM"}
{"Compound": "Cc1nccc2c1[nH]c1ccccc12", "target": "Amine oxidase [flavin-containing] A (Maoa, Rattus norvegicus, UniProt P21396)", "test": "enzyme activity, inhibitor", "measurement": "Ki", "result": "750 nM"}
{"Compound": "CC(C)[C@@H](Nc1nc(Cl)nc2c1ncn2[C@H]1[C@H](O)[C@H](O)[C@]2(CN)C[C@H]12)C1CC1", "target": "CHRM2", "test": "ligand displacement, radioligand", "measurement": "Ki", "result": "> 6600 nM"}
{"Compound": "CC(C)C[C@H](NC(=O)CNC(=O)[C@H](C)NC(=O)c1ccc(S[C@@H]2O[C@H](CO)[C@H](O)[C@H](O)[C@H]2O)cc1)C(=O)N[C@@H](C)C(=O)N1CCN(c2cc3c(cc2F)c(=O)c(C(=O)O)cn3C2CC2)CC1", "target": "lecA", "test": "ligand displacement, FP", "measurement": "Ki", "result": "12900 nM"}
